This is an account of results in ChEMBL document CHEMBL1155443, “Synthesis and evaluation of alpha-halogenated analogues of 3-(acetylhydroxyamino)propylphosphonic acid (FR900098) as antimalarials” (J Med Chem, 2010).

The term IC50 denotes the concentration needed to halve the response being measured. Low readings indicate higher potency, high ones lower potency. As usually defined, the pKa is the negative logarithm of the acid dissociation constant. Low readings indicate a group that gives up its proton readily, high ones a group that holds its proton tightly.

Activity calls are given as the source filed them. The calls are words filed in the database; no cut-off is given here.

Data set [1] deals with Plasmodium falciparum. Kind of data set: Antiplasmodial activity against Plasmodium falciparum K1 by micro dilution assay. It counts as functional, organism-based. The method, boiled down:
(§1)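 Intraerythrocytic P. falciparum, strains GHA and K1, in a microdilution assay; tested in duplicate.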

Data set [2] relates to Plasmodium berghei. Kind of data set: Antiplasmodial activity against Plasmodium berghei ANKA infected in mice (Mus musculus) assessed as mice (Mus musculus) survival at 50 mg/kg, intraperitoneal for 5 consecutive days measured on day 14 post parasitic infection. Also noted: dose 50 mg/kg. It counts as functional, organism-based. The method, boiled down: (§2)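 P. berghei GFP ANKA acute mouse model. Drug was given intraperitoneally once daily for 5 consecutive days, alongside vehicle-treated infected controls. Mice were watched for clinical and adverse signs and euthanized for welfare if signs became very severe. Surviving animals were counted per group on days 7, 11, 14 and 25, and mean survival time was calculated.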

Data set [3] concerns Plasmodium berghei. The experiment in a line: Antiplasmodial activity against Plasmodium berghei ANKA infected in mice (Mus musculus) assessed as mean survival time at 50 mg/kg, intraperitoneal for 5 consecutive days. It counts as functional. The method, boiled down: (§3)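 P. berghei (GFP ANKA strain) acute mouse model; intraperitoneal dosing for 5 consecutive days (test compounds 50 mg/kg, chloroquine reference 10 mg/kg). Parasitaemia measured by flow cytometry (10 μL blood in 2000 μL PBS) on days 4, 7 and 14 in survivors, expressed as % reduction versus vehicle-treated infected controls. Survivors counted on days 7, 11, 14 and 25; mean survival time calculated.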

In data set [4] the test system is Plasmodium falciparum. The experiment in a line: Antiplasmodial activity against Plasmodium falciparum Ghana by micro dilution assay. It counts as functional, organism-based. A digest of the protocol: as §1
In data set [5] the test system is Plasmodium berghei. The experiment in a line: Antiplasmodial activity against Plasmodium berghei ANKA infected in mice (Mus musculus) assessed as suppression of parasitaemia at 50 mg/kg, intraperitoneal for 5 consecutive days measured on day 4 post parasitic infection. It counts as functional. As to conditions: ip, 96 h. A digest of the protocol: as §3
In data set [6] the test system is Plasmodium berghei. Kind of data set: Antiplasmodial activity against Plasmodium berghei ANKA infected in mice (Mus musculus) assessed as mice (Mus musculus) survival at 50 mg/kg, intraperitoneal for 5 consecutive days measured on day 25 post parasitic infection. The data set is classed as functional, organism-based. Also noted: dose 50 mg/kg. A digest of the protocol: as §3

The test system of data set [7] is Plasmodium berghei. The experiment in a line: Antiplasmodial activity against Plasmodium berghei ANKA infected in mice (Mus musculus) assessed as mice (Mus musculus) survival at 50 mg/kg, intraperitoneal for 5 consecutive days measured on day 11 post parasitic infection. It counts as functional, organism-based. Also noted: dose 50 mg/kg. A digest of the protocol:
as §2

For data set [8], the system named is Plasmodium falciparum. The experiment in a line: Ratio of fosmidomycin IC50 to compound IC50 for Plasmodium falciparum K1. It counts as functional.
The test system of data set [9] is Plasmodium berghei. Kind of data set: Antiplasmodial activity against Plasmodium berghei ANKA infected in mice (Mus musculus) assessed as suppression of parasitaemia at 50 mg/kg, intraperitoneal for 5 consecutive days measured on day 7 post parasitic infection. The note with it: ip, 168 h. The data set is classed as functional. A digest of the protocol: as §3

Data set [10] concerns Plasmodium berghei. Kind of data set: Antiplasmodial activity against Plasmodium berghei ANKA infected in mice (Mus musculus) assessed as suppression of parasitaemia at 50 mg/kg, intraperitoneal for 5 consecutive days measured on day 14 post parasitic infection. It counts as functional. As to conditions: ip, 336 h. A digest of the protocol: as §3
Data set [11] in a line: Dissociation constant, pKa by NMR titration assay. The data set is classed as physicochemical. A digest of the protocol: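 The ³¹P NMR chemical shift was recorded across a range of pH values and plotted against pH. Each pKa was taken as the pH at the inflection point of the titration curve, with the second pKa the value of interest.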
The test system of data set [12] is Plasmodium berghei. The experiment in a line: Antiplasmodial activity against Plasmodium berghei ANKA infected in mice (Mus musculus) assessed as mice (Mus musculus) survival at 50 mg/kg, intraperitoneal for 5 consecutive days measured on day 7 post parasitic infection. The data set is classed as functional, organism-based. Also noted: dose 50 mg/kg. The method, boiled down:
as §3

Data set [13] concerns Plasmodium berghei. The experiment in a line: Antiplasmodial activity against Plasmodium berghei ANKA infected in mice (Mus musculus) assessed as mean survival time at 10 mg/kg, intraperitoneal for 5 consecutive days. The data set is classed as functional. A digest of the protocol: as §3
Data set [14] deals with Plasmodium berghei. The experiment in a line: Antiplasmodial activity against Plasmodium berghei ANKA infected in mice (Mus musculus) assessed as mice (Mus musculus) survival at 10 mg/kg, intraperitoneal for 5 consecutive days measured on day 14 post parasitic infection. Also noted: dose 10 mg/kg. The data set is classed as functional, organism-based. A digest of the protocol:
as §2

Data set [15] deals with Plasmodium berghei. Kind of data set: Antiplasmodial activity against Plasmodium berghei ANKA infected in mice (Mus musculus) assessed as mice (Mus musculus) survival at 10 mg/kg, intraperitoneal for 5 consecutive days measured on day 11 post parasitic infection. It counts as functional, organism-based. Also noted: dose 10 mg/kg. A digest of the protocol:
as §2

Data set [16] has as its system Plasmodium berghei. Kind of data set: Antiplasmodial activity against Plasmodium berghei ANKA infected in mice (Mus musculus) assessed as mice (Mus musculus) survival at 10 mg/kg, intraperitoneal for 5 consecutive days measured on day 7 post parasitic infection. It counts as functional, organism-based. Also noted: dose 10 mg/kg. The method, boiled down:
as §2

Data set [17] has as its system Plasmodium berghei. Kind of data set: Antiplasmodial activity against Plasmodium berghei ANKA infected in mice (Mus musculus) assessed as suppression of parasitaemia at 10 mg/kg, intraperitoneal for 5 consecutive days measured on day 4 post parasitic infection. As to conditions: ip, 96 h, read-out: INH.

On to `O=CN(O)CCC(c1ccc(Cl)c(Cl)c1)P(=O)(O)O` (stereo not drawn), for which the IC50 with Plasmodium falciparum [1] was 160 nM; with Plasmodium falciparum [4], 600 nM. The outcome in the data set on Plasmodium berghei [2], with Plasmodium berghei [6] and in the data set with Plasmodium berghei [7] was inactive. Besides, the MST in the data set on Plasmodium berghei [3] worked out at 7 days. The inhibition in vivo at 50 mg/kg with Plasmodium berghei [5] amounted to 46%.
Consider `CN(O)C(=O)CCC(F)P(=O)(O)O.N.N` (racemic), for which the IC50 in the data set with Plasmodium falciparum [1] was 310 nM; in the data set on Plasmodium falciparum [4], 730 nM. Further, the “Ratio IC50” value in the data set with Plasmodium falciparum [8] worked out at 5. Further, the MST in the data set with Plasmodium berghei [3] was determined as 11.7 days. Further, the inhibition in vivo at 50 mg/kg turned out to be 85% in the data set on Plasmodium berghei [5], 42% in the data set on Plasmodium berghei [9] and 41% with Plasmodium berghei [10]. For the same compound, the result in the data set with Plasmodium berghei [6] was inactive.
Take `CC(=O)N(O)CCC(Cl)P(=O)(O)O.N.N` (racemic): the IC50 in the data set with Plasmodium falciparum [1] is 300 nM; with Plasmodium falciparum [4], 820 nM. Besides, the “Ratio IC50” value in the data set with Plasmodium falciparum [8] is 5. Also, the pKa in data set [11] is at most 6.
Consider `CC(=O)N(O)CCC(F)P(=O)(O)O.N.N` (racemic), for which the figures for the IC50 with Plasmodium falciparum [1] and in the data set with Plasmodium falciparum [4] were 290 nM and 700 nM, respectively. Besides, in the data set on Plasmodium falciparum [8], the “Ratio IC50” value was found to be 5. Further, in the data set with Plasmodium berghei [3], the MST was determined as 15.8 days. Further, the inhibition in vivo at 50 mg/kg in the data set on Plasmodium berghei [5] worked out at 88%; in the data set on Plasmodium berghei [9], 62%; in the data set with Plasmodium berghei [10], 32%. Further, the outcome in the data set on Plasmodium berghei [6] was inactive. For the same compound, the outcome with Plasmodium berghei [12] was Active. For the same compound, in data set [11], the pKa was at most 6.
In the case of `CCN(CC)CCCC(C)Nc1ccnc2cc(Cl)ccc12` (stereo not drawn) [CHLOROQUINE], the MST in the data set with Plasmodium berghei [13] was found to be 20.7 days. For the same compound, the outcome in the data set on Plasmodium berghei [14], in the data set with Plasmodium berghei [15] and in the data set with Plasmodium berghei [16] was Active. The inhibition in vivo at 10 mg/kg with Plasmodium berghei [17] came out at 100%.
In the case of `O=CN(O)CCCP(=O)(O)O` [FOSMIDOMYCIN], in the data set on Plasmodium falciparum [1], the IC50 is 1730 nM. Besides, in the data set with Plasmodium berghei [3], the MST amounted to 11.5 days. For the same compound, the inhibition in vivo at 50 mg/kg in the data set on Plasmodium berghei [5] came out at 82%. In the data set on Plasmodium berghei [12], the outcome was Active.
`CC(=O)N(O)CCCP(=O)(O)O` [FR-900098] returned an IC50 in the data set on Plasmodium falciparum [1] of 420 nM. In addition, the MST with Plasmodium berghei [3] was determined as 10.8 days. Further, the inhibition in vivo at 50 mg/kg in the data set on Plasmodium berghei [5] stood at 93%. Besides, in the data set on Plasmodium berghei [12], the result was Active. Also, the pKa in [11] was determined as 7.35.
